Only some compounds are listed: those with a hit (about 1.4% of all), similar ones and a draw of the others.
NR2E3 ag-1 = agonists of human NR2E3 nuclear receptor; Q9Y5X4; CHO-S Gal4-NCOR/VP16-NR2E3 two-hybrid, luciferase; inhibition of corepressor binding, % at 3.98 µM; hit rate 0.35% among 360,000;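 active = inhibition above the mean of all tested compounds plus 3 SD, cut at about 70% in these data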;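 note: higher means lower luciferase signal from less NR2E3 corepressor binding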
NR2E3 ag-2 = activates human photoreceptor nuclear receptor NR2E3. Q9Y5X4. GST-NR2E3/biotin-RetCOR TR-FRET, 1536-well. inhibition of corepressor binding, % at 4.78 µM. hit rate 0.12% among 320,000;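 active = percent inhibition above the cutoff of mean plus 3 SD of all tested compounds, set per screening campaign, cut at about 20% in these data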
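Material: NR2E3–RetCOR corepressor complex | Quantity: 1.35 nM GST-tagged NR2E3 final | Schedule: 5 h at 4 °C | Replication: Singlicate compound wells | Reagent: RetCOR corepressor, biotinylated, 7 nM | Controls: Biotin wells as high control, 0.6% DMSO wells as low control | Signal: TR-FRET, Eu(K)-anti-GST donor, streptavidin-D2 acceptor, ex 340, em 617/671 nm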
Rev-erbA mod = modulates human Rev-erb alpha binding to DNA | P20393 | Rev-erbα–FITC-DNA binding, fluorescence polarization, 90 min | activity, % at 10 µM | hit rate 0.79% among 370,000 | AID 1259318;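 active = activity above about 14%, limit read from the data; passing the limit was not always enough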
Target sequence (P20393 whole entry, looked up): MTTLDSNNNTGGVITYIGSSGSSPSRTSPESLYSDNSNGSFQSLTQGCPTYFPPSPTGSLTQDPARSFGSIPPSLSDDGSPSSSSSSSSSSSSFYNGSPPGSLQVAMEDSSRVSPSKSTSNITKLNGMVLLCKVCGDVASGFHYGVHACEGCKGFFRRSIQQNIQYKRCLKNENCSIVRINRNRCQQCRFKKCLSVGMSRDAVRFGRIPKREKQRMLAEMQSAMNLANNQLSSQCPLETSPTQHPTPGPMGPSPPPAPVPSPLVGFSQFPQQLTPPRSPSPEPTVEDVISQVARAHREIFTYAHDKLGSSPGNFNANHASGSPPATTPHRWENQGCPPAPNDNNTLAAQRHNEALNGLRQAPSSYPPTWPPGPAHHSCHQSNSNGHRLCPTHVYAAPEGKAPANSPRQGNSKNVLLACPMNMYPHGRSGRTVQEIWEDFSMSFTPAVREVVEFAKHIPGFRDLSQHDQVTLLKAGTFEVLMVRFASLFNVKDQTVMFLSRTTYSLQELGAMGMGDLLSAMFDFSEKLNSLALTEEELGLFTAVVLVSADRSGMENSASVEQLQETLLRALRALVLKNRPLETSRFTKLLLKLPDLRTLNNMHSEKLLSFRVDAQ
PG9 binder = binds the HIV-1 gp120 antibody PG9. TR-FRET gp120-PG9 antibody binding. inhibition, % at 6.7 µM. hit rate 0.43% among 360,000; in the data active = inhibition above about 8.5%
NR2E3 ag conf = confirmation of human NR2E3 agonists; AID 624378; CHO-S mammalian two-hybrid NR2E3-NCOR, luciferase luminescence; inhibition, % at 3.98 µM; shares compounds with NR2E3 ag-1; hit rate 51% among 2,300;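 active = average inhibition above a cutoff equal to the mean inhibition of all tested compounds plus one SD, cut at about 70% in these data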
VP16 counter = reduces GAL4-VP16 reporter signal in NR2E3 counterscreen; shares compounds with NR2E3 ag-1; CHO-S GAL4-VP16 luciferase reporter, luminescence; hit rate 29% among 2,300; inhibition, % at 3.98 µM;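 active = mean inhibition above a cutoff equal to the average over all tested compounds plus one standard deviation, cut at about 70% in these data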;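 note: luciferase from a UAS reporter driven by GAL4-VP16 transactivation; higher means less reporter light so more repression of VP16 activity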
Hits are given with their value.

How did NC(=O)c1ccccc1OCC(=O)N1CCC(Cc2ccccc2)CC1 do in these assays?
NR2E3 ag-1: 77; NR2E3 ag-2: inactive; Rev-erbA mod: inactive; PG9 binder: inactive; NR2E3 ag conf: 92; VP16 counter: 74

Results for Cn1cc(C(=O)c2ccc(Cl)cc2)cc1-c1nc2ccccc2n1C ?
NR2E3 ag-1: inactive; NR2E3 ag-2: inactive; Rev-erbA mod: inactive; PG9 binder: inactive; NR2E3 ag conf: inactive; VP16 counter: inactive

What do the screens show for `Cc1cc(C)cc(C(=O)OCCCN(C)C2CN(Cc3cn(Cc4ccccc4F)nn3)S(=O)(=O)C2)c1` (stereo not drawn)?
Rev-erbA mod: inactive

How did Cn1nnnc1Sc1ncnc2scc(-c3ccccc3)c12 do in these assays?
NR2E3 ag-1: inactive; NR2E3 ag-2: inactive; Rev-erbA mod: inactive; PG9 binder: inactive; NR2E3 ag conf: inactive; VP16 counter: inactive

What do the screens show for `CC(C)(C)NCC(=Cc1ccccc1)C(=O)c1ccccc1`?
NR2E3 ag-1: 87.3; Rev-erbA mod: inactive; PG9 binder: inactive; NR2E3 ag conf: 82.9; VP16 counter: inactive

Results for CN1CCN(c2ccc(NC(=O)N3CCc4ccccc43)cc2)CC1 ?
NR2E3 ag-1: inactive; NR2E3 ag-2: inactive; Rev-erbA mod: inactive; PG9 binder: inactive; NR2E3 ag conf: inactive; VP16 counter: inactive

How did C[C@@H](C(=O)Nc1ccc2c(c1)OCCO2)n1c(=O)[nH]c2ccccc2c1=O do in these assays?
NR2E3 ag-1: inactive; NR2E3 ag-2: inactive; Rev-erbA mod: inactive; PG9 binder: inactive; NR2E3 ag conf: inactive; VP16 counter: inactive

How did Cc1coc2c(C)c3oc(=O)c4c(c3cc12)CCCC4 do in these assays?
NR2E3 ag-1: inactive; NR2E3 ag-2: inactive; Rev-erbA mod: inactive; PG9 binder: inactive

What do the screens show for `Cc1cccc(N2CCN(S(=O)(=O)c3ccc4c(c3)CC(C)N4C(=O)C3CC3)CC2)c1C` (stereo not drawn)?
NR2E3 ag-1: inactive; NR2E3 ag-2: inactive; Rev-erbA mod: inactive; PG9 binder: inactive; NR2E3 ag conf: inactive; VP16 counter: inactive

Results for CC[C@@H]1/C=C(/C)C[C@H](C)C[C@H](OC)[C@H]2O[C@@](O)(C(=O)C(=O)N3CCCC[C@H]3C(=O)O[C@H](/C(C)=C/[C@@H]3CC[C@H](Cl)[C@H](OC)C3)[C@H](C)[C@@H](O)CC1=O)[C@H](C)C[C@@H]2OC ?
Rev-erbA mod: inactive

What do the screens show for `CC(CCC(=O)O)[C@H]1CCC2C3C(=O)C[C@@H]4CC(=O)CC[C@]4(C)C3CC(=O)[C@@]21C` (stereo partly drawn)?
Rev-erbA mod: inactive

How did COc1cc(C=O)ccc1OCc1ccncc1 do in these assays?
NR2E3 ag-1: inactive; NR2E3 ag-2: inactive; Rev-erbA mod: inactive; PG9 binder: inactive

How did O=C1NC(=S)S/C1=C\c1cc(Cl)cc(Cl)c1O do in these assays?
NR2E3 ag-1: inactive; Rev-erbA mod: inactive; PG9 binder: inactive; NR2E3 ag conf: 73; VP16 counter: inactive

How did CC1(C(=O)Nc2ccc3c(c2)OCCO3)CCN1C(=O)Cc1ccc(-c2ccccc2)cc1 (stereo not drawn) do in these assays?
NR2E3 ag-1: inactive; Rev-erbA mod: inactive; PG9 binder: inactive; NR2E3 ag conf: inactive; VP16 counter: inactive

Results for COc1ccc(N=C(NN)c2ccc3ccccc3n2)cc1 ?
NR2E3 ag-1: inactive; NR2E3 ag-2: inactive; Rev-erbA mod: inactive; PG9 binder: inactive; NR2E3 ag conf: inactive; VP16 counter: inactive

How did C[C@H]1OC(n2cc(F)c(=O)[nH]c2=O)[C@H](O)[C@@H]1O (stereo partly drawn) do in these assays?
Rev-erbA mod: inactive

What do the screens show for `Cc1ccc2nc(-c3ccccn3)c(NC3CCCC3)n2c1`?
NR2E3 ag-1: inactive; NR2E3 ag-2: inactive; Rev-erbA mod: inactive; PG9 binder: inactive; NR2E3 ag conf: inactive; VP16 counter: inactive

How did Cc1ccc(NS(=O)(=O)c2ccc(-n3cccn3)cc2)c(Br)c1 do in these assays?
NR2E3 ag-1: inactive; Rev-erbA mod: inactive; PG9 binder: inactive; NR2E3 ag conf: inactive; VP16 counter: inactive

Results for NC(=S)NN=Cc1nccc2c(C(F)(F)C(F)(F)C(F)(F)F)cccc12 ?
NR2E3 ag-1: 86.8; Rev-erbA mod: inactive; PG9 binder: inactive; NR2E3 ag conf: inactive; VP16 counter: inactive

How did Cc1cc(C(=O)CSc2ccc(F)cc2)cc(C)c1OC(=S)N(C)C do in these assays?
NR2E3 ag-1: inactive; NR2E3 ag-2: inactive; Rev-erbA mod: inactive; PG9 binder: inactive; NR2E3 ag conf: inactive; VP16 counter: inactive

How did CC(C)OC(=O)NCCOC(=O)Nc1ccc(Cl)c(Cl)c1 do in these assays?
NR2E3 ag-1: inactive; NR2E3 ag-2: inactive; Rev-erbA mod: inactive; PG9 binder: inactive; NR2E3 ag conf: 92; VP16 counter: 74

Results for CC(=O)N1CCC(C(=O)N2c3ccccc3N=C(c3ccc4c(c3)OCO4)C2C(=O)NCc2ccccc2)CC1 (stereo not drawn) ?
Rev-erbA mod: inactive; PG9 binder: inactive

Screening results as filed in PubChem.
